The results in this text go back to ChEMBL document CHEMBL4477168, “Hydrolyzable Tannins of Tamaricaceous Plants. 7.1 Structures and Cytotoxic Properties of Oligomeric Ellagitannins from Leaves of Tamarix nilotica and Cultured Tissues of Tamarix tetrandra” (J Nat Prod, 2016).

The test system of data set [1] is HSC-2. Nature of the data set: Cytotoxic activity against human HSC2 cells assessed as reduction in cell viability incubated for 48 hrs by MTT assay. The data set is classed as functional. The settings on record: HSC-2, 48 h. Put shortly: (§1)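 OSCC lines HSC-2, HSC-3, HSC-4 grown in DMEM + 10% heat-inactivated FBS, 37 °C, humidified 5% CO2. Seeded 5 × 10^3 cells/well; after 48 h medium swapped for compound-containing medium (20 mM DMSO stock; top 100 μM, 2-fold serial dilution, three replicate wells). Further 48 h, viable cells by MTT; CC50 read from dose−response curve; at least three independent experiments averaged.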
A general note: Tetrazolium assays rely on reduction of a dye to a coloured formazan, in cell work by metabolically active cells.

The subject of data set [2] is HSC-3. Nature of the data set: Cytotoxic activity against human HSC3 cells assessed as reduction in cell viability incubated for 48 hrs by MTT assay. The settings on record: HSC-3, 48 h. The data set is classed as functional. An outline of the steps:
as §1

Data set [3] has as its system HSC-4. Nature of the data set: Cytotoxic activity against human HSC4 cells assessed as reduction in cell viability incubated for 48 hrs by MTT assay. The data set is classed as functional. The settings on record: HSC-4, 48 h. An outline of the steps: as §1
The subject of data set [4] is HL-60. Nature of the data set: Cytotoxic activity against human HL60 cells assessed as reduction in cell viability incubated for 48 hrs by trypan blue staining based hemocytometry. The data set is classed as functional. The settings on record: HL-60, 48 h. Put shortly:
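HL-60 cultured in RPMI1640 + 10% heat-inactivated FBS at 37 °C; plated at 3.0 × 10^4 cells/0.1 mL with various compound concentrations (DMSO stock 20 mM). After 48 h, viable cells counted by trypan blue exclusion on a hemocytometer under light microscope; CC50 from dose−response curve, mean of at least three independent experiments.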

Data set [5] in a line: Cytotoxic activity against human HGF cells assessed as reduction in cell viability incubated for 48 hrs by MTT assay. The data set is classed as cell-based. An outline of the steps: (§2)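 Normal oral cells (gingival fibroblasts, pulp cells, periodontal ligament fibroblasts) from a premolar of a child, used at 8−15 population doublings; DMEM + 10% heat-inactivated FBS, 37 °C, 5% CO2. Seeded 5 × 10^3 cells/well, medium replaced after 48 h with compound (DMSO stock 20 mM; 2-fold dilutions from 100 μM, triplicate wells); 48 h more, MTT viability; CC50 from dose−response curve; mean of ≥3 independent experiments.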

Data set [6] can be described thus: Cytotoxic activity against human HPC cells assessed as reduction in cell viability incubated for 48 hrs by MTT assay. The data set is classed as cell-based. Put shortly:
as §2

Data set [7] in a line: Cytotoxic activity against human HPLF cells assessed as reduction in cell viability incubated for 48 hrs by MTT assay. The data set is classed as cell-based. An outline of the steps: as §2

As a reminder, the CC50 is the concentration at which the toxic effect on the cells reaches its halfway point. For `O=C(O[C@@H]1O[C@@H]2COC(=O)c3cc(O)c(O)c(O)c3-c3c(cc(O)c(O)c3O)C(=O)O[C@H]2[C@H](OC(=O)c2cc(O)c(O)c(O)c2)[C@H]1OC(=O)c1cc(O)c(O)c(O)c1Oc1cc(C(=O)O[C@@H]2O[C@@H]3COC(=O)c4cc(O)c(O)c(O)c4-c4c(cc(O)c(O)c4O)C(=O)O[C@H]3[C@H](OC(=O)c3cc(O)c(O)c(O)c3)[C@H]2OC(=O)c2cc(O)c(O)c(O)c2Oc2cc3c(c(O)c2O)Oc2cc(cc(O)c2O)C(=O)O[C@@H]2O[C@@H]4COC(=O)c5cc(O)c(O)c(O)c5-c5c(cc(O)c(O)c5O)C(=O)O[C@H]4[C@H](OC(=O)c4cc(O)c(O)c(O)c4)[C@H]2OC3=O)cc(O)c1O)c1cc(O)c(O)c(O)c1`, the half-maximal cytotoxic concentration (CC50) in data set [1] worked out at 18.8 µM; in data set [2], 25.5 µM; in data set [3], 34.3 µM; in data set [4], 16.4 µM. The CC50 at 48 h in data set [5] turned out to be 87.7 µM; in data set [6], 85 µM; in data set [7], 98.6 µM.

Turning to `O=C(O[C@@H]1O[C@@H]2COC(=O)c3cc(O)c(O)c(O)c3-c3c(cc(O)c(O)c3O)C(=O)O[C@H]2[C@H](OC(=O)c2cc(O)c(O)c(O)c2)[C@H]1OC(=O)c1cc(O)c(O)c(O)c1)c1cc(O)c(O)c(Oc2c(C(=O)O[C@@H]3[C@@H](OC(=O)c4cc(O)c(O)c(O)c4)[C@@H]4OC(=O)c5cc(O)c(O)c(O)c5-c5c(cc(O)c(O)c5O)C(=O)OC[C@H]4O[C@H]3O)cc(O)c(O)c2O)c1`, the CC50 in data set [1] was determined as 17.7 µM; in data set [2] it was 32.6 µM; in data set [3], 37.9 µM; in data set [4] it was 19.5 µM. In addition, the CC50 at 48 h is 92 µM in data set [5], 86.6 µM in data set [6] and over 100 µM in data set [7].

Regarding `O=C(O[C@@H]1O[C@@H]2COC(=O)c3cc(O)c(O)c(O)c3-c3c(cc(O)c(O)c3O)C(=O)O[C@H]2[C@H](OC(=O)c2cc(O)c(O)c(O)c2)[C@H]1O)c1cc(O)c(O)c(O)c1`, the CC50 in data set [1] worked out at 14.1 µM; in data set [2], 28 µM; in data set [3], 38 µM; in data set [4], 39.9 µM. Moreover, the CC50 at 48 h in data set [5], in data set [6] and in data set [7] was over 100 µM throughout.

As to `O=C(O[C@H]1[C@@H]2OC(=O)c3cc(O)c(O)c(O)c3-c3c(cc(O)c(O)c3O)C(=O)OC[C@H]2OC(O)[C@@H]1OC(=O)c1cc(O)c(O)c(O)c1)c1cc(O)c(O)c(O)c1` (some centres undefined), the CC50 in data set [1] was 14.6 µM; in data set [2], 19.5 µM; in data set [3], 45.7 µM; in data set [4], 46.7 µM. Moreover, the CC50 at 48 h in data set [5] is over 100 µM; in data set [6], 64 µM; in data set [7], over 100 µM.

Consider `O=C(O[C@H]1[C@@H]2OC(=O)c3cc(O)c(O)c(O)c3-c3c(cc(O)c(O)c3O)C(=O)OC[C@H]2OC(O)[C@@H]1O)c1cc(O)c(O)c(O)c1` (some centres undefined), for which the CC50 amounted to 5.82 µM in data set [1], 23.3 µM in data set [2], 34.4 µM in data set [3] and 30.5 µM in data set [4]. In addition, the half-maximal cytotoxic concentration (CC50) at 48 h in data set [5], in data set [6] and in data set [7] was over 100 µM each time.

Regarding `O=C(O[C@@H]1O[C@@H]2COC(=O)c3cc(O)c(O)c(O)c3-c3c(cc(O)c(O)c3O)C(=O)O[C@H]2[C@H](OC(=O)c2cc(O)c(O)c(O)c2)[C@H]1OC(=O)c1cc(O)c(O)c(O)c1)c1cc(O)c(O)c(Oc2c(C(=O)O[C@H]3[C@H](OC(=O)c4cc(O)c(O)c(Oc5c(C(=O)O[C@H]6C(O)O[C@@H]7COC(=O)c8cc(O)c(O)c(O)c8-c8c(cc(O)c(O)c8O)C(=O)O[C@H]7[C@@H]6OC(=O)c6cc(O)c(O)c(O)c6)cc(O)c(O)c5O)c4)O[C@@H]4COC(=O)c5cc(O)c(O)c(O)c5-c5c(cc(O)c(O)c5O)C(=O)O[C@H]4[C@@H]3OC(=O)c3cc(O)c(O)c(O)c3)cc(O)c(O)c2O)c1` (some centres undefined), the CC50 in data set [1] amounted to 23.2 µM; in data set [2], 21.2 µM; in data set [3], 33.9 µM; in data set [4], 6.48 µM. The CC50 at 48 h was 88 µM in data set [5], 86 µM in data set [6] and 88.3 µM in data set [7].

Regarding `O=C(O[C@@H]1O[C@@H]2COC(=O)c3cc(O)c(O)c(O)c3-c3c(cc(O)c(O)c3O)C(=O)O[C@H]2[C@H](OC(=O)c2cc(O)c(O)c(O)c2)[C@H]1OC(=O)c1cc(O)c(O)c(O)c1)c1cc(O)c(Oc2c(C(=O)O[C@H]3[C@H](OC(=O)c4cc(O)c(O)c(O)c4)O[C@@H]4COC(=O)c5cc(O)c(O)c(O)c5-c5c(cc(O)c(O)c5O)C(=O)O[C@H]4[C@@H]3OC(=O)c3cc(O)c(O)c(O)c3)cc(O)c(O)c2O)c(O)c1`, the CC50 in data set [1] is 16.3 µM; in data set [2], 29.4 µM; in data set [3] it was 27.7 µM; in data set [4], 29.7 µM. The CC50 at 48 h in data set [5] was 95.3 µM; in data set [6], 89 µM; in data set [7] it was over 100 µM.
